Source: ChEMBL document CHEMBL5724801, “EUbOPEN Chemogenomics Library - Multiplex” (2024)
Several values for one entry are separate records, joined by “and”; a condition that tells them apart may be missing. Equal values may be shown once.

System: HEK-293T
Assay: Multiplex assay against HEK293T
Type: toxicity, cell-based
Conditions: human
Method in brief: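 Values for tubulin, mitochondrial-mass and membrane-permeability phenotypes are per cents of cells with healthy nuclei. These cells were identified by CellPathfinder machine-learning gating of live cells that had been stained at seeding with Hoechst33342, BioTracker Green Microtubule Cytoskeleton Dye, MitoTracker Red and Annexin V Alexa Fluor 680 and imaged on a CQ1 microscope at 37°C and 5% CO2 after compound addition. The gating first set Hoechst high-intensity objects apart from normal cells, then split normal cells into healthy, pyknosed or fragmented nuclei, and pyknosed cells into mitotic or apoptotic.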

[1] = 12 h, 1 µM, compound concentration 1 uM
[2] = 12 h, 10 µM, compound concentration 10 uM
[3] = 24 h, 1 µM, compound concentration 1 uM
[4] = 24 h, 10 µM, compound concentration 10 uM
[5] = 48 h, 1 µM, compound concentration 1 uM
[6] = 48 h, 10 µM, compound concentration 10 uM

## Cc1[nH]nc2ccc(-c3cncc(OCC(N)Cc4c[nH]c5ccccc45)c3)cc12 (stereo not given)
[1]
  Population Apoptotic (%): 14.46% and 12.06%
  Population Fragmented Nuclei (%): 1.15% and 2.53%
  Population Hoechst High Intensity Objects (%): 0.86% and 0%
  Population Membrane Permeable-Phenotype (%): 1.98% and 0%
  Population Mitotic Cells (%): 85.54% and 87.94%
  Population Normal (%): 99.14% and 100%
  Population Pyknosed Nuclei (%): 69.74% and 89.24%
  Total Cell Count: 350 and 158
[2]
  Population Apoptotic (%): 26.81% and 37.12%
  Population Fragmented Nuclei (%): 0.85% and 0%
  Population Healthy Nuclei (%): 5.1% and 3.65%
  Population Hoechst High Intensity Objects (%): 0.28% and 0%
  Population Membrane Permeable-Phenotype (%): 0%
  Population Mitochondria Different-Phenotype (%): 16.67% and 0%
  Population Mitotic Cells (%): 73.19% and 62.88%
  Population Normal (%): 99.72% and 100%
  Population Pyknosed Nuclei (%): 94.05% and 96.35%
  Total Cell Count: 354 and 137
[3]
  Population Apoptotic (%): 39.92% and 29.58%
  Population Fragmented Nuclei (%): 0.63% and 1.97%
  Population Hoechst High Intensity Objects (%): 0.62% and 0%
  Population Membrane Permeable-Phenotype (%): 1.59% and 0%
  Population Mitochondria Different-Phenotype (%): 34.92% and 28.57%
  Population Mitotic Cells (%): 60.08% and 70.42%
  Population Normal (%): 99.38% and 100%
  Population Pyknosed Nuclei (%): 79.56% and 93.42%
  Total Cell Count: 320 and 152
[4]
  Population Apoptotic (%): 80.3% and 96.64%
  Population Fragmented Nuclei (%): 0.86% and 2.34%
  Population Healthy Nuclei (%): 3.15% and 4.69%
  Population Hoechst High Intensity Objects (%): 0.85% and 0%
  Population Membrane Permeable-Phenotype (%): 0% and 16.67%
  Population Mitochondria Different-Phenotype (%): 72.73% and 33.33%
  Population Normal (%): 99.15% and 100%
  Population Pyknosed Nuclei (%): 95.99% and 92.97%
  Population Tubulin-Different-Phenotype (%): 72.73% and 33.33%
  Total Cell Count: 352 and 128
[5]
  Population Apoptotic (%): 57.46% and 49.23%
  Population Fragmented Nuclei (%): 2.33% and 1.39%
  Population Healthy Nuclei (%): 21.93% and 8.33%
  Population Hoechst High Intensity Objects (%): 0.33% and 0.69%
  Population Membrane Permeable-Phenotype (%): 0%
  Population Mitochondria Different-Phenotype (%): 86.36% and 58.33%
  Population Mitotic Cells (%): 42.54% and 50.77%
  Population Normal (%): 99.67% and 99.31%
  Population Pyknosed Nuclei (%): 75.75% and 90.28%
  Total Cell Count: 302 and 145
[6]
  Population Apoptotic (%): 80.14% and 100%
  Population Fragmented Nuclei (%): 0.68% and 1.68%
  Population Healthy Nuclei (%): 3.73% and 4.2%
  Population Hoechst High Intensity Objects (%): 3.91% and 0%
  Population Membrane Permeable-Phenotype (%): 9.09% and 0%
  Population Mitochondria Different-Phenotype (%): 54.55% and 40%
  Population Mitotic Cells (%): 19.86% and 0%
  Population Normal (%): 96.09% and 100%
  Population Pyknosed Nuclei (%): 95.59% and 94.12%
  Population Tubulin-Different-Phenotype (%): 45.45% and 40%
  Total Cell Count: 307 and 119

## CN1CCN(c2cc(-c3ccccc3)nc(N)n2)CC1
[1]
  Population Apoptotic (%): 40% and 34%
  Population Fragmented Nuclei (%): 8% and 5%
  Population Healthy Nuclei (%): 79% and 84%
  Population Hoechst High Intensity Objects (%): 6%
  Population Membrane Permeable-Phenotype (%): 0%
  Population Mitochondria Different-Phenotype (%): 35% and 48%
  Population Mitotic Cells (%): 60% and 65%
  Population Normal (%): 93%
  Population Pyknosed Nuclei (%): 11% and 10%
  Population Tubulin-Different-Phenotype (%): 21% and 16%
  Total Cell Count: 383 and 354
[2]
  Population Apoptotic (%): 23% and 36%
  Population Fragmented Nuclei (%): 7% and 6%
  Population Healthy Nuclei (%): 82% and 81%
  Population Hoechst High Intensity Objects (%): 7% and 10%
  Population Membrane Permeable-Phenotype (%): 0%
  Population Mitochondria Different-Phenotype (%): 46% and 63%
  Population Mitotic Cells (%): 76% and 63%
  Population Normal (%): 92% and 89%
  Population Pyknosed Nuclei (%): 9% and 12%
  Population Tubulin-Different-Phenotype (%): 30% and 20%
  Total Cell Count: 416 and 296
[3]
  Population Apoptotic (%): 20% and 36%
  Population Fragmented Nuclei (%): 9%
  Population Healthy Nuclei (%): 79% and 82%
  Population Hoechst High Intensity Objects (%): 4%
  Population Membrane Permeable-Phenotype (%): 1%
  Population Mitochondria Different-Phenotype (%): 16% and 24%
  Population Mitotic Cells (%): 79% and 63%
  Population Normal (%): 95%
  Population Pyknosed Nuclei (%): 11% and 8%
  Population Tubulin-Different-Phenotype (%): 12% and 8%
  Total Cell Count: 488 and 480
[4]
  Population Apoptotic (%): 44% and 34%
  Population Fragmented Nuclei (%): 13% and 9%
  Population Healthy Nuclei (%): 75% and 79%
  Population Hoechst High Intensity Objects (%): 6% and 9%
  Population Membrane Permeable-Phenotype (%): 0%
  Population Mitochondria Different-Phenotype (%): 32% and 50%
  Population Mitotic Cells (%): 55% and 65%
  Population Normal (%): 93% and 90%
  Population Pyknosed Nuclei (%): 11%
  Population Tubulin-Different-Phenotype (%): 19% and 17%
  Total Cell Count: 577 and 378
[5]
  Population Apoptotic (%): 23% and 14%
  Population Fragmented Nuclei (%): 13%
  Population Healthy Nuclei (%): 78% and 80%
  Population Hoechst High Intensity Objects (%): 1% and 2%
  Population Membrane Permeable-Phenotype (%): 1% and 0%
  Population Mitochondria Different-Phenotype (%): 12% and 14%
  Population Mitotic Cells (%): 76% and 85%
  Population Normal (%): 98% and 97%
  Population Pyknosed Nuclei (%): 7% and 6%
  Population Tubulin-Different-Phenotype (%): 12% and 9%
  Total Cell Count: 745 and 804
[6]
  Population Apoptotic (%): 16% and 27%
  Population Fragmented Nuclei (%): 17% and 13%
  Population Healthy Nuclei (%): 75% and 81%
  Population Hoechst High Intensity Objects (%): 3%
  Population Membrane Permeable-Phenotype (%): 0% and 1%
  Population Mitochondria Different-Phenotype (%): 25% and 24%
  Population Mitotic Cells (%): 83% and 72%
  Population Normal (%): 96%
  Population Pyknosed Nuclei (%): 6% and 4%
  Population Tubulin-Different-Phenotype (%): 14% and 11%
  Total Cell Count: 861 and 645

## OCCCNc1cc(-c2ccnc(Nc3cccc(Cl)c3)n2)ccn1
[1]
  Population Apoptotic (%): 66% and 65%
  Population Fragmented Nuclei (%): 9% and 8%
  Population Healthy Nuclei (%): 66% and 74%
  Population Hoechst High Intensity Objects (%): 14% and 11%
  Population Membrane Permeable-Phenotype (%): 0%
  Population Mitochondria Different-Phenotype (%): 82% and 88%
  Population Mitotic Cells (%): 33% and 34%
  Population Normal (%): 85% and 88%
  Population Pyknosed Nuclei (%): 24% and 16%
  Population Tubulin-Different-Phenotype (%): 75% and 57%
  Total Cell Count: 204 and 173
[2]
  Population Apoptotic (%): 78% and 75%
  Population Fragmented Nuclei (%): 14%
  Population Healthy Nuclei (%): 55% and 67%
  Population Hoechst High Intensity Objects (%): 30% and 41%
  Population Membrane Permeable-Phenotype (%): 1% and 10%
  Population Mitochondria Different-Phenotype (%): 83% and 85%
  Population Mitotic Cells (%): 21% and 25%
  Population Normal (%): 69% and 58%
  Population Pyknosed Nuclei (%): 30% and 18%
  Population Tubulin-Different-Phenotype (%): 80% and 72%
  Total Cell Count: 249 and 224
[3]
  Population Apoptotic (%): 91% and 77%
  Population Fragmented Nuclei (%): 10% and 13%
  Population Healthy Nuclei (%): 66% and 76%
  Population Hoechst High Intensity Objects (%): 14% and 15%
  Population Membrane Permeable-Phenotype (%): 0%
  Population Mitochondria Different-Phenotype (%): 80% and 86%
  Population Mitotic Cells (%): 8% and 22%
  Population Normal (%): 85% and 84%
  Population Pyknosed Nuclei (%): 22% and 10%
  Population Tubulin-Different-Phenotype (%): 61%
  Total Cell Count: 228 and 202
[4]
  Population Apoptotic (%): 71% and 78%
  Population Fragmented Nuclei (%): 16% and 15%
  Population Healthy Nuclei (%): 44% and 54%
  Population Hoechst High Intensity Objects (%): 41% and 45%
  Population Membrane Permeable-Phenotype (%): 0% and 3%
  Population Mitochondria Different-Phenotype (%): 85% and 91%
  Population Mitotic Cells (%): 28% and 21%
  Population Normal (%): 58% and 54%
  Population Pyknosed Nuclei (%): 38% and 29%
  Population Tubulin-Different-Phenotype (%): 88% and 82%
  Total Cell Count: 237 and 207
[5]
  Population Apoptotic (%): 82% and 61%
  Population Fragmented Nuclei (%): 12% and 17%
  Population Healthy Nuclei (%): 51% and 65%
  Population Hoechst High Intensity Objects (%): 18% and 21%
  Population Membrane Permeable-Phenotype (%): 1% and 0%
  Population Mitochondria Different-Phenotype (%): 88% and 84%
  Population Mitotic Cells (%): 17% and 38%
  Population Normal (%): 81% and 78%
  Population Pyknosed Nuclei (%): 35% and 17%
  Population Tubulin-Different-Phenotype (%): 68% and 59%
  Total Cell Count: 232 and 193
[6]
  Population Apoptotic (%): 71% and 83%
  Population Fragmented Nuclei (%): 16% and 25%
  Population Healthy Nuclei (%): 46%
  Population Hoechst High Intensity Objects (%): 57% and 56%
  Population Membrane Permeable-Phenotype (%): 1% and 8%
  Population Mitochondria Different-Phenotype (%): 78% and 85%
  Population Mitotic Cells (%): 28% and 16%
  Population Normal (%): 42% and 43%
  Population Pyknosed Nuclei (%): 37% and 28%
  Population Tubulin-Different-Phenotype (%): 76% and 79%
  Total Cell Count: 262 and 238
